Reference: ChEMBL document CHEMBL2157873, “Development and characterization of endocannabinoid hydrolases FAAH and MAGL inhibitors bearing a benzotriazol-1-yl carboxamide scaffold” (Bioorg Med Chem, 2012)
Activity calls are given as the source filed them. The calls are words filed in the database; no cut-off is given here.

Columns and labels:
[1] = target: T1, Fatty-acid amide hydrolase 1 (Homo sapiens, UniProt O00519); assay: Inhibition of human recombinant FAAH assessed as [3H]-AEA hydrolysis preincubated for 30 mins […] measured after 10 mins by liquid scintillation counting
T1 sequence (O00519 whole entry): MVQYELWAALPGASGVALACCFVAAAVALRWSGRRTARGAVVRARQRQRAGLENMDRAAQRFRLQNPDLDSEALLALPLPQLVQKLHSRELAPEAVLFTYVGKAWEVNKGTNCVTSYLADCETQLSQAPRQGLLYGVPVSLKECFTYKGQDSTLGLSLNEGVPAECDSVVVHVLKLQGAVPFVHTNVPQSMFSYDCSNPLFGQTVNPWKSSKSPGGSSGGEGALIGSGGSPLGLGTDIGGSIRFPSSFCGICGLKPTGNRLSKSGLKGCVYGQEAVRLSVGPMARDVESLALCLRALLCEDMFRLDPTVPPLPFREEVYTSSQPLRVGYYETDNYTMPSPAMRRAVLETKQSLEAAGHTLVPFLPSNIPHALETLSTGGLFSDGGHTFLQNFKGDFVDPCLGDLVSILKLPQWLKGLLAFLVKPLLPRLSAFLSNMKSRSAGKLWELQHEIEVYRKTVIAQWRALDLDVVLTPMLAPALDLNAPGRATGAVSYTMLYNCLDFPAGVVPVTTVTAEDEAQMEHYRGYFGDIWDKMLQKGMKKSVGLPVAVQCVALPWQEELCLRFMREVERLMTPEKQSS
In short: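 Human FAAH fused to maltose-binding protein, preincubated 30 min at 22 °C with inhibitor at various concentrations (Tris 10 mM, EDTA 1 mM, pH 8.0, inhibitor in DMSO). [3H]-anandamide (50,000 dpm) added, 10 min at 37 °C. Stopped with cold methanol/chloroform (1:1), aqueous-phase radioactivity by scintillation, blank subtracted, percent of control fitted as dose-response. Three independent experiments in duplicate.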

[2] = target: T2, Monoglyceride lipase (Homo sapiens) (UniProt Q99685); assay: Irreversible inhibition of human MAGL assessed as [3H]-2-OG hydrolysis preincubated for 30 mins before [3H]-2-OG addition measured at 10^-8 M to 10^-9 M measured after 300 fold dilution rapid dilution assay
T2 sequence (whole entry): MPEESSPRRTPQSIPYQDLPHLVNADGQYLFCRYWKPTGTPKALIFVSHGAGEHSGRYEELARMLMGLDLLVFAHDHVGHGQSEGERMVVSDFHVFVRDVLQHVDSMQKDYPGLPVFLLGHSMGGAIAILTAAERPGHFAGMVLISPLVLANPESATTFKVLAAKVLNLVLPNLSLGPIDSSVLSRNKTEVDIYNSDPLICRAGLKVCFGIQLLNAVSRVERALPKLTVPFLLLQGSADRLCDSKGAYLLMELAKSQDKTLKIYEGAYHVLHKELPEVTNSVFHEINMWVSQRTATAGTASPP
In short: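 Human MAGL (800 ng in Tris 50 mM, BSA 0.15%, pH 8.0) incubated 30 min at room temperature with inhibitor at 10^-8 or 10^-9 M in the mixture (DMSO). Diluted 300-fold in buffer, 15 min incubation, then [3H]-2-OG hydrolase activity read on an aliquot holding 10 ng enzyme by the standard radiometric method. Performed two times in triplicate.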

Monoglyceride lipase [3] = target: T3, Monoglyceride lipase (Homo sapiens, UniProt Q99685); assay: Inhibition of human MAGL assessed as [3H]-2-OG hydrolysis preincubated for 30 mins before [3H]-2-OG addition measured after 10 mins by liquid scintillation counting
T3 sequence (Q99685 whole entry): T2 sequence (whole entry)
In short: (§1)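 [3H]-2-oleoylglycerol then added at 10 µM final. Stopped with methanol-chloroform (1:1), centrifuged 5 min at 700 g, aqueous-phase radioactivity read by liquid scintillation, no-enzyme blank subtracted. Means of three independent experiments in duplicate.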

Monoglyceride lipase [4] = target: T3, Monoglyceride lipase; assay: Irreversible inhibition of human MAGL using p-nitrophenylpropionate as substrate
In short: (§2)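 MAGL (3 ng; Tris 50 mM, LDAO 0.1%, pH 8.0) added to p-nitrophenylpropionate (1.25 mM) plus inhibitor at various concentrations, both in DMSO. […] Done four times in quadruplicate.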

[5] = target: Monoglyceride lipase (Homo sapiens) (UniProt Q99685); assay: Ratio of JZL184 IC50 to compound IC50 for human MAGL
[6] = target: T2, Monoglyceride lipase (Homo sapiens); assay: Ratio of Kinact to Ki for human MAGL using p-nitrophenylpropionate as substrate; in short: as §2
Homo sapiens = organism: Homo sapiens; assay: Selectivity ratio of IC50 for human recombinant FAAH to IC50 for human MAGL
In short: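 Selectivity calculated as IC50 for human FAAH divided by IC50 for human MAGL. Both IC50 values from radiometric hydrolysis assays: [3H]-AEA with MBP-fused FAAH and [3H]-2-OG with pure MAGL. Each assay had 30 min inhibitor preincubation. Means of three independent experiments in duplicate.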

[7] = target: T2, Monoglyceride lipase (Homo sapiens); assay: Ratio of JZL184 IC50 to compound IC50 for human MAGL
Monoglyceride lipase [8] = target: T3, Monoglyceride lipase; assay: Inhibition of MAGL; in short: as §1
[9] = target: T4, Fatty-acid amide hydrolase 1 (Homo sapiens) (UniProt O00519); assay: Inhibition of human recombinant FAAH assessed as [3H]-AEA hydrolysis preincubated for 30 mins […] measured at 10^-5 M after 10 mins by liquid scintillation counting
T4 sequence (whole entry): T1 sequence (O00519 whole entry)

[10] = target: T1, Fatty-acid amide hydrolase 1; assay: Inhibition of FAAH
In short: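 Human FAAH fused to maltose-binding protein, preincubated 30 min at 22 °C with inhibitor (various concentrations, in DMSO) in Tris 10 mM, EDTA 1 mM, pH 8.0. [³H]-anandamide substrate added, then 10 min at 37 °C. Stopped with cold methanol/chloroform (1:1). Aqueous-phase radioactivity counted by liquid scintillation, with the no-enzyme blank subtracted. Activity taken as percent of control; IC50 from dose-response curves; three independent experiments in duplicate.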

IC50 [1] | IC50 (Monoglyceride lipase [3]) | Ratio IC50 (Homo sapiens) | SMILES | also measured
12 nM | 9 nM | 1.3 | O=C(N1CCN(Cc2ccc3ccccc3c2)CC1)n1nnc2ccccc21 | –
27500 nM | 676 nM | 41 | O=C(O)c1cccc(CN2CCN(C(=O)n3nnc4ccccc43)CC2)c1 | –
5010 nM | 63 nM | 79 | CN(C)C(=O)c1cc(N2CCN(C(=O)n3nnc4ccccc43)CC2)ccc1[N+](=O)[O-] | –
275 nM | 102 nM | 2.7 | CN(C)C(=O)c1cccc(CN2CCN(C(=O)n3nnc4ccccc43)CC2)c1 | –
9 nM | 23 nM | 0.4 | O=C(N1CCN(Cc2cccc(-c3ccccc3)c2)CC1)n1nnc2ccccc21 | –
89 nM | 12 nM | 7.6 | O=C(N1CCN(Cc2ccc([N+](=O)[O-])cc2)CC1)n1nnc2ccccc21 | –
43 nM | 8 nM | 5.4 | O=C(N1CCN(Cc2cccc([N+](=O)[O-])c2)CC1)n1nnc2ccccc21 | –
58 nM | 36 nM | 1.6 | O=C(c1cccc(CN2CCN(C(=O)n3nnc4ccccc43)CC2)c1)N1CCCCC1 | –
44 nM | 13 nM | 3.4 | O=C(NC1CCCCC1)c1cccc(CN2CCN(C(=O)n3nnc4ccccc43)CC2)c1 | –
22 nM | 9 nM | 2.5 | O=C(N1CCN(Cc2ccc(Br)cc2)CC1)n1nnc2ccccc21 | –
35 nM | 7 nM | 4.8 | O=C(Nc1ccccc1)c1cccc(CN2CCN(C(=O)n3nnc4ccccc43)CC2)c1 | –
1380 nM | 324 nM | 4.3 | CN1CCN(C(=O)c2cccc(CN3CCN(C(=O)n4nnc5ccccc54)CC3)c2)CC1 | –
19 nM | 8 nM | 2.4 | O=C(N1CCN(Cc2ccccc2)CC1)n1nnc2ccccc21 | –
17 nM | 11 nM | 1.5 | O=C(N1CCN(Cc2ccc(Cl)cc2)CC1)n1nnc2ccccc21 | –

Second part, the compound before the results:

SMILES | IC50 [1] | IC50 (Monoglyceride lipase [3]) | Ratio IC50 (Homo sapiens) | also measured
O=C(N1CCN(C(c2ccccc2)c2ccccc2)CC1)n1nnc2ccccc21 | 562 nM | 0.54 nM | 1040 | inhibition [2]: Active; Ki (Monoglyceride lipase [4]): 75.7 nM; Ratio IC50 [5]: 70; Ratio [6]: 208000; Ratio IC50 [7]: 70
CC(C)NC(=O)c1cc(N2CCN(C(=O)n3nnc4ccccc43)CC2)ccc1[N+](=O)[O-] | 2090 nM | 234 nM | 8.9 | –
O=C(N1CCN(Cc2ccc(F)cc2)CC1)n1nnc2ccccc21 | 15 nM | 10 nM | 1.5 | –
O=C(N1CCN(Cc2ccc(-c3ccccc3)cc2)CC1)n1nnc2ccccc21 | 18 nM | 62 nM | 0.3 | –
O=C(N1CCN(C(c2ccccc2)c2ccccc2)CC1)n1nnc2ncccc21 | – | – | – | IC50 (Monoglyceride lipase [8]): 4 nM
O=C(N1CCN(Cc2ccccc2-c2ccccc2)CC1)n1nnc2ccccc21 | 32 nM | 33 nM | 1 | –
O=C(N1CCN(Cc2cccc(Cl)c2)CC1)n1nnc2ccccc21 | 9 nM | 2 nM | 4.5 | –
O=C(N1CCN(c2ccccc2F)CC1)n1nnc2ccccc21 | 13 nM | 30 nM | 0.44 | –
O=C(N1CCC(Cc2ccccc2)CC1)n1nnc2ccccc21 | 2 nM | 3 nM | 0.7 | –
O=C(c1ccc(N2CCN(C(=O)n3nnc4ccccc43)CC2)c([N+](=O)[O-])c1)N1CCOCC1 | 1950 nM | 955 nM | 2 | –
COc1ccc(N2CCN(C(=O)n3nnc4ccccc43)CC2)cc1 | 15 nM | 32 nM | 0.47 | –
O=C(c1cc(N2CCN(C(=O)n3nnc4ccccc43)CC2)ccc1[N+](=O)[O-])N1CCCCC1 | 2290 nM | 38 nM | 60 | –
O=C(c1cc(N2CCN(C(=O)n3nnc4ccccc43)CC2)ccc1[N+](=O)[O-])N1CCOCC1 | – | 162 nM | > 100 | inhibition [9]: 40%
O=C(N1CCN(c2ccccc2)CC1)n1nnc2ccccc21 | 11 nM | 21 nM | 0.5 | –
O=C(NC1CCCCC1)c1cc(N2CCN(C(=O)n3nnc4ccccc43)CC2)ccc1[N+](=O)[O-] | 490 nM | 41 nM | 12 | –
O=C(NCCc1ccc(O)c(O)c1)n1nnc2ccccc21 | – | 10500 nM | – | –
CC(C)NC(=O)c1ccc(N2CCN(C(=O)n3nnc4ccccc43)CC2)c([N+](=O)[O-])c1 | 158 nM | 372 nM | 0.43 | –
O=C(Oc1ccc([N+](=O)[O-])cc1)N1CCC(C(O)(c2ccc3c(c2)OCO3)c2ccc3c(c2)OCO3)CC1 | 36300 nM | – | – | IC50 [10]: 4690 nM
O=C(N1CCN(c2ccccc2[N+](=O)[O-])CC1)n1nnc2ccccc21 | 19 nM | 224 nM | 0.08 | –
O=C(N1CCN(C/C=C/c2ccccc2)CC1)n1nnc2ccccc21 | 28 nM | 33 nM | 0.8 | –
O=C(N1CCN(c2ccc([N+](=O)[O-])cc2)CC1)n1nnc2ccccc21 | 34 nM | 20 nM | 1.7 | –
O=C(N1CCN(Cc2cccc3ccccc23)CC1)n1nnc2ccccc21 | 13 nM | 3 nM | 4 | –
O=C(Nc1ccccc1)c1cc(N2CCN(C(=O)n3nnc4ccccc43)CC2)ccc1[N+](=O)[O-] | 363 nM | 19 nM | 19 | –
Cc1ccccc1N1CCN(C(=O)n2nnc3ccccc32)CC1 | 3 nM | 71 nM | 0.04 | –
CN1CCN(C(=O)c2cc(N3CCN(C(=O)n4nnc5ccccc54)CC3)ccc2[N+](=O)[O-])CC1 | – | 141 nM | > 100 | inhibition [9]: 40%
